Laboratory results taken from ChEMBL document CHEMBL4616722, “Discovery of Novel PDEδ Degraders for the Treatment of KRAS Mutant Colorectal Cancer” (J Med Chem, 2020).
Active and inactive are the calls of the source. The rule behind the calls is not given here.

Tests used:
[1] = test system: SW480; assay: Antiproliferative activity against human SW480 cells incubated for 72 hrs by CCK8 assay; settings: SW480, 72 h
[2] = test system: HCT-116; assay: Antiproliferative activity against human HCT116 cells incubated for 72 hrs by CCK8 assay; settings: HCT-116, 72 h
[3] = test system: SW480; assay: Induction of apoptosis in human SW480 cells assessed as early apoptotic cells level at 40 uM incubated for 24 hrs by propidium iode and annexin V-FITC staining based flow cytometry (reference value: 1.76%); assay type: functional
[4] = test system: SW480; assay: Induction of apoptosis in human SW480 cells assessed as late apoptotic cells level at 40 uM incubated for 24 hrs by propidium iode and annexin V-FITC staining based flow cytometry (reference value: 4.46%); assay type: functional
[5] = test system: SW480; assay: Induction of apoptosis in human SW480 cells assessed as necrotic cells level at 40 uM incubated for 24 hrs by propidium iode and annexin V-FITC staining based flow cytometry (reference value: 2.79%); assay type: functional
[6] = test system: SW480; assay: Antitumor activity against human SW480 cells xenografted in BALB/C nude mouse assessed as tumor growth inhibition at 50 mg/kg, ip dosed once daily for 12 consecutive days relative to control; assay type: functional; settings: read-out: TGI
In short: (§1)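 SW480 xenografts in nude mice, dosed intraperitoneally once a day for 12 consecutive days and compared with a vehicle group. Tumor growth followed over time and expressed as TGI, with data as mean ± standard deviation and significance by P value. Body weight and adverse effects were monitored throughout the study.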

[7] = Toxicity in BALB/C nude mouse xenografted with human SW480 cells assessed as induction of body weight loss at 50 mg/kg, ip dosed once daily for 12 consecutive days; assay type: organism-based; settings: in vivo; in short: as §1
[8] = Toxicity in BALB/C nude mouse xenografted with human SW480 cells assessed as induction of adverse effects at 50 mg/kg, ip dosed once daily for 12 consecutive days; assay type: organism-based; settings: in vivo; in short: as §1
[9] = test system: Mus musculus; assay: In-vivo protac activity at cereblon/PDE6D in BALB/C nude mouse xenografted with human SW480 cells assessed as decrease in PDEdelta level at 50 mg/kg, ip dosed once daily for 12 consecutive days by immunofluorescence assay; assay type: functional, organism-based
In short: (§2)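 Tumor tissue from SW480-transplanted nude mice analysed by immunofluorescence for PDEδ, RAS and p-Akt protein expression.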

[10] = Permeability in human Caco2 cells; assay type: ADME, cell-based; settings: caco-2
[11] = test system: MIA PaCa-2; assay: Antiproliferative activity against human MIAPaCa2 cells incubated for 72 hrs by CCK8 assay; assay type: functional, cell-based
[12] = test system: SW480; assay: Antiproliferative activity against human SW480 cells incubated for 72 hrs in presence of 30 uM pomalidomide by CCK8 assay; settings: SW480, 72 h
[13] = test system: SW480; assay: Induction of apoptosis in human SW480 cells assessed as early apoptotic cells level at 20 uM incubated for 24 hrs by propidium iode and annexin V-FITC staining based flow cytometry (reference value: 1.76%); assay type: functional
[14] = test system: SW480; assay: Induction of apoptosis in human SW480 cells assessed as late apoptotic cells level at 20 uM incubated for 24 hrs by propidium iode and annexin V-FITC staining based flow cytometry (reference value: 4.46%); assay type: functional
[15] = test system: SW480; assay: Induction of apoptosis in human SW480 cells assessed as necrotic cells level at 20 uM incubated for 24 hrs by propidium iode and annexin V-FITC staining based flow cytometry (reference value: 2.79%); assay type: functional
[16] = test system: Mus musculus; assay: In-vivo protac activity at cereblon/PDE6D in BALB/C nude mouse xenografted with human SW480 cells assessed as decrease in p-Akt level at 50 mg/kg, ip dosed once daily for 12 consecutive days by immunofluorescence assay; assay type: functional, organism-based; in short: as §2
[17] = Half life in Sprague-Dawley rat at 50 mg/kg, ip measured after 0.083 to 24 hrs by LC-MS/MS analysis; assay type: ADME, organism-based; settings: in vivo
In short: (§3)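 Rats given the compound intraperitoneally at 50 mg/kg, with drug levels measured in plasma over time. The concentration–time profile gave half-life, Cmax and AUC.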

[18] = Tmax in Sprague-Dawley rat at 50 mg/kg, ip measured after 0.083 to 24 hrs by LC-MS/MS analysis; assay type: ADME, organism-based; settings: in vivo; in short: as §3
[19] = Cmax in Sprague-Dawley rat at 50 mg/kg, ip measured after 0.083 to 24 hrs by LC-MS/MS analysis; assay type: ADME, organism-based; set-up: dose 50 mg/kg, route intraperitoneal; settings: in vivo; in short: as §3
[20] = AUC (0 to infinity) in Sprague-Dawley rat at 50 mg/kg, ip measured after 0.083 to 24 hrs by LC-MS/MS analysis; assay type: ADME, organism-based; set-up: dose 50 mg/kg, route intraperitoneal, time infinity; settings: in vivo; in short: as §3
[21] = Clearance in Sprague-Dawley rat at 50 mg/kg, ip measured after 0.083 to 24 hrs by LC-MS/MS analysis; assay type: ADME, organism-based; settings: in vivo; in short: as §3

**Q.** With `Cc1ccc(-n2nc3c(=O)n(CCCC(=O)NCCCCCCCCNc4cccc5c4C(=O)N(C4CCC(=O)N(C)C4=O)C5=O)nc(C)c3c2C)cc1` (stereo unspecified) as the molecule, how does the IC50 [1] read?
**A.** The IC50 was 70 µM.

**Q.** For `Cc1ccc(-n2nc3c(=O)n(CCCC(=O)NCCCCCCCNc4cccc5c4C(=O)N(C4CCC(=O)NC4=O)C5=O)nc(C)c3c2C)cc1` (stereo unspecified), which IC50 [1] is on record?
**A.** Its IC50 is 12 µM.

**Q.** What about the IC50 [2] of the same molecule?
**A.** The IC50 was 20 µM.

**Q.** With `Cc1ccc(-n2nc3c(=O)n(CCCC(=O)NCC(C)c4ccccc4)nc(C)c3c2C)cc1` (stereo unspecified) as the molecule, how does the IC50 [1] read?
**A.** Its IC50 is 56 µM.

**Q.** What about the IC50 [2] of the same molecule?
**A.** Its IC50 is 74 µM.

**Q.** What about the Activity [3] of the same molecule?
**A.** The Activity was 2.49%.

**Q.** And the Activity [4]?
**A.** The Activity was 8.61%.

**Q.** And the Activity [5]?
**A.** The Activity was 2.44%.

**Q.** What about the inhibition in vivo at 50 mg/kg [6] of the same molecule?
**A.** The inhibition in vivo at 50 mg/kg was 24%.

**Q.** And the Activity [7]?
**A.** The Activity was “Non-Toxic”.

**Q.** And the Activity [8]?
**A.** Its Activity is “Non-Toxic”.

**Q.** And the Activity [9]?
**A.** The Activity was “inactive”.

**Q.** Which IC50 [1] does the source give for `Cc1ccc(-n2nc3c(=O)n(CCCC(=O)NCCCCCCCCNc4ccc5c(c4)C(=O)N(C4CCC(=O)NC4=O)C5=O)nc(C)c3c2C)cc1` (stereo unspecified) here?
**A.** The IC50 was 7 µM.

**Q.** Which results are given for `Cc1ccc(-n2nc3c(=O)n(CCCC(=O)NCCCNc4cccc5c4C(=O)N(C4CCC(=O)NC4=O)C5=O)nc(C)c3c2C)cc1` (stereo unspecified)?
**A.** IC50 [1]: 81 µM; IC50 [2]: 68 µM

**Q.** With `Cc1ccc(-n2nc3c(=O)n(CCCC(=O)NCCCCCCNc4cccc5c4C(=O)N(C4CCC(=O)NC4=O)C5=O)nc(C)c3c2C)cc1` (stereo unspecified) as the molecule, how does the IC50 [1] read?
**A.** The IC50 was 15 µM.

**Q.** And the IC50 [2]?
**A.** The IC50 was 19 µM.

**Q.** For `Cc1ccc(-n2nc3c(=O)n(CCCC(=O)NCCCCNc4cccc5c4C(=O)N(C4CCC(=O)NC4=O)C5=O)nc(C)c3c2C)cc1` (stereo unspecified), which IC50 [1] is on record?
**A.** Its IC50 is 76 µM.

**Q.** And the IC50 [2]?
**A.** Its IC50 is 51 µM.

**Q.** Which IC50 [1] does the source give for `Cc1ccc(-n2nc3c(=O)n(CCCC(=O)NCCCCCCCCNc4cccc5c4C(=O)N(C4CCC(=O)NC4=O)C5=O)nc(C)c3c2C)cc1` (stereo unspecified) here?
**A.** Its IC50 is 8 µM.

**Q.** And the IC50 [2]?
**A.** The IC50 was 8 µM.

**Q.** What about the permeability [10] of the same molecule?
**A.** Its permeability is “Impermeable”.

**Q.** And the Activity [11]?
**A.** The Activity was “Active”.

**Q.** What about the IC50 [12] of the same molecule?
**A.** The IC50 was 71 µM.

**Q.** And the Activity [3]?
**A.** Its Activity is 62.58%.

**Q.** And the Activity [4]?
**A.** The Activity was 2.95%.

**Q.** What about the Activity [5] of the same molecule?
**A.** The Activity was 0.37%.

**Q.** And the Activity [13]?
**A.** Its Activity is 36.25%.

**Q.** And the Activity [14]?
**A.** The Activity was 2.06%.

**Q.** What about the Activity [15] of the same molecule?
**A.** The Activity was 0.9%.

**Q.** What about the inhibition in vivo at 50 mg/kg [6] of the same molecule?
**A.** Its inhibition in vivo at 50 mg/kg is 43%.

**Q.** And the Activity [7]?
**A.** The Activity was “Non-Toxic”.

**Q.** What about the Activity [8] of the same molecule?
**A.** Its Activity is “Non-Toxic”.

**Q.** What about the Activity [9] of the same molecule?
**A.** Its Activity is “Active”.

**Q.** What about the Activity [16] of the same molecule?
**A.** The Activity was “Active”.

**Q.** What about the half-life [17] of the same molecule?
**A.** The half-life was 307 min.

**Q.** What about the Tmax [18] of the same molecule?
**A.** Its Tmax is 1.67 h.

**Q.** What about the Cmax [19] of the same molecule?
**A.** Its Cmax is 564 ng/mL.

**Q.** What about the AUC(0-inf) [20] of the same molecule?
**A.** Its AUC(0-inf) is 4710 ng·h/mL.

**Q.** What about the CL/F [21] of the same molecule?
**A.** The CL/F was 179 mL/min/kg.

**Q.** With `Cc1ccc(-n2nc3c(=O)n(CCCC(=O)NCCCOCCOCCOCCCNc4cccc5c4C(=O)N(C4CCC(=O)NC4=O)C5=O)nc(C)c3c2C)cc1` (stereo unspecified) as the molecule, how does the IC50 [1] read?
**A.** Its IC50 is 26 µM.

**Q.** What about the IC50 [2] of the same molecule?
**A.** The IC50 was 23 µM.

**Q.** Which IC50 [1] does the source give for `Cc1ccc(-n2nc3c(=O)n(CCCC(=O)NCCCCCNc4cccc5c4C(=O)N(C4CCC(=O)NC4=O)C5=O)nc(C)c3c2C)cc1` (stereo unspecified) here?
**A.** The IC50 was 17 µM.

**Q.** And the IC50 [2]?
**A.** The IC50 was 32 µM.

**Q.** What does the source list for `Cc1ccc(-n2nc3c(=O)n(CCCC(=O)NCCOCCOCCNc4cccc5c4C(=O)N(C4CCC(=O)NC4=O)C5=O)nc(C)c3c2C)cc1` (stereo unspecified)?
**A.** IC50 [1]: 58 µM; IC50 [2]: 25 µM
